pIC50: −log10 of the molar value.
Target: T1, Aminopeptidase N (Sus scrofa, UniProt P15145)
T1 sequence (P15145 whole entry): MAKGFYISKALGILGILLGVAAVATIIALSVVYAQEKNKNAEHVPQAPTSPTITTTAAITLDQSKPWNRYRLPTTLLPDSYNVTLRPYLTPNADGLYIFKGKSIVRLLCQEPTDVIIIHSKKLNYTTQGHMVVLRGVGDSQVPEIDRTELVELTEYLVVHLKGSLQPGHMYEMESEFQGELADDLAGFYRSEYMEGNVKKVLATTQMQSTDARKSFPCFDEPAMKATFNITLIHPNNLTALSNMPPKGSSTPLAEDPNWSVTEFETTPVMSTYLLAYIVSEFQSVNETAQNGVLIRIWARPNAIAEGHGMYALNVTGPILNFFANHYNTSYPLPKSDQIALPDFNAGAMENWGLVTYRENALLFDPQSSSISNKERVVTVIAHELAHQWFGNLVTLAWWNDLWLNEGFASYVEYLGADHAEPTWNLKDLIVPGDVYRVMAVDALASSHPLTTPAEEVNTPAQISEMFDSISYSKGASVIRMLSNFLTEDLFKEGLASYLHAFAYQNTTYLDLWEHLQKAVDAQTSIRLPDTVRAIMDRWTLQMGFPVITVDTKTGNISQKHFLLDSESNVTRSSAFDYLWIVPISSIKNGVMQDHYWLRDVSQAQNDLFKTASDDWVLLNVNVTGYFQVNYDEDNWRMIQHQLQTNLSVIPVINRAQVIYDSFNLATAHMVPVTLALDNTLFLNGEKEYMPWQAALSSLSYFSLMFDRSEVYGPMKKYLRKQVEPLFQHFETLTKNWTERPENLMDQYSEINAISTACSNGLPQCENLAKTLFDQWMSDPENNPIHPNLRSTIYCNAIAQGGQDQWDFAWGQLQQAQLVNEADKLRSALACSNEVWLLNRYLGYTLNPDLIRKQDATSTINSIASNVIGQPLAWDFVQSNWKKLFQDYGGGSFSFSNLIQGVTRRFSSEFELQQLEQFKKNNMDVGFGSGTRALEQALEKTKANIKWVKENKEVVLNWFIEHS
Assay: Inhibition of microsomal […] aminopeptidase in pig kidney
In short: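 Porcine kidney microsomal APN, ammonium sulfate suspension diluted 600-fold in Tris-HCl (25 mM, pH 7.4). Activity compared with enzyme run without inhibitor.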

| pIC50 | Compound |
| --- | --- |
| 6.28 | CC(C)CC(C(=O)NO)C(=O)NCCCc1ccccc1 (centres undefined) |
| 6.01 | CC(C)CC(C(=O)NO)C(=O)NCCc1ccccc1 (centres undefined) |
| 6.23 | CC(C)CC(C(=O)NO)C(=O)NCc1ccccc1 (centres undefined) |
| 6.34 | CC(C)CC(C(=O)NO)C(=O)N1CCC(Cc2ccccc2)CC1 (centres undefined) |
| 5.52 | CC(C)CC(C(=O)NO)C(=O)NC1CCc2ccccc2C1 (centres undefined) |

Second part, the compound before the results:

| Compound | pIC50 |
| --- | --- |
| O=C(NO)C(Cc1ccccc1)C(=O)NCc1ccccc1 (centres undefined) | < 5.00 |
| CC(C)CC(C(=O)NO)C(=O)NCc1ccc(Cl)cc1 (centres undefined) | 5.60 |
| CC(C)CC(C(=O)NO)C(=O)NCCCCc1ccccc1 (centres undefined) | 7.09 |
| O=C(NO)C(Cc1cccc(Oc2ccccc2)c1)C(=O)NCc1ccccc1 (centres undefined) | < 5.00 |
| O=C(NO)C(Cc1ccccc1)C(=O)NCCCCc1ccccc1 (centres undefined) | < 5.00 |
| Cn1c(CC(C(=O)NO)C(=O)NCc2ccccc2)nc2ccccc21 (centres undefined) | 6.14 |
| O=C(NO)C(Cc1cccc(Oc2ccccc2)c1)C(=O)NCCCCc1ccccc1 (centres undefined) | < 5.00 |
| CC(C)CC(C(=O)NO)C(=O)NCc1cccc(Oc2ccccc2)c1 (centres undefined) | 6.35 |
| CC(C)CC(C(=O)NO)C(=O)NCc1ccc(F)cc1 (centres undefined) | 5.52 |

Reference: ChEMBL document CHEMBL1144529, “A library of novel hydroxamic acids targeting the metallo-protease family: design, parallel synthesis and screening” (Bioorg Med Chem, 2007)
